Test results published in ChEMBL document CHEMBL3627637, “Phenylalanine and Phenylglycine Analogues as Arginine Mimetics in Dengue Protease Inhibitors” (J Med Chem, 2015).
Calls of active or inactive are those of the source. No cut-off for these calls is given here. Non-standard residues stand in square brackets, D forms with d. Residues, ends and D or L forms follow the SMILES beside them. *: point of attachment. Phe(3-CN) = N#Cc1cccc(C[C@H](N)C(=O)O)c1; Phe(4-CN) = N#Cc1ccc(C[C@H](N)C(=O)O)cc1; Phe(4-NH2) = Nc1ccc(C[C@H](N)C(=O)O)cc1; Hydrocinnamoyl = O=C(CCc1ccccc1)*; Phg = N[C@H](C(=O)O)c1ccccc1; Bz = O=C(c1ccccc1)*

system: not listed separately; experiment: Permeability of the compound at 200 uM incubated for 5 hrs by PAMPA; assay type: physicochemical
How it was run: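 PAMPA in PBS: donor wells held 200 μM compound (triplicate) against PBS acceptor, 5 h at room temperature. Donor and acceptor concentrations were quantified by RP-18 HPLC-UV against calibration curves (10–200 μM). Pe and membrane retention were calculated by a literature method. Amiloride, caffeine, famotidine, furosemide and phenytoin served as references.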

For `NCCCC[C@H](NC(=O)[C@H](Cc1cccc(CN)c1)NC(=O)c1ccccc1)C(=O)N[C@H](C(N)=O)c1ccccc1`, the permeability was “impermeable”.

target: Trypsin (Homo sapiens, UniProt P07477+P07478+P35030); experiment: Inhibition of trypsin (unknown origin) at 50 uM preincubated with protein for 15 mins followed by boc-Val-Pro-Arg-AMC substrate addition measured by continuous fluorometric analysis; assay type: protein assay
How it was run: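 Trypsin (1 nM) was preincubated 15 min with inhibitor (50 μM final) in 50 mM Tris-HCl pH 7.5, 150 mM NaCl, 0.05% Tween 20. boc-Val-Pro-Arg-AMC (50 μM final) was added. Continuous fluorescence at ex 355/em 460 nm; rate compared with an uninhibited control. Triplicate.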

First: NCCCC[C@H](NC(=O)[C@H](Cc1ccc(N)cc1)NC(=O)c1ccccc1)C(=O)N[C@H](C(N)=O)c1ccccc1 (Bz-[Phe(4-NH2)]-Lys-[Phg]-NH2)
Second: N#Cc1ccc(C[C@H](NC(=O)c2ccccc2)C(=O)N[C@@H](CCCCN)C(=O)N[C@H](C(N)=O)c2ccccc2)cc1 (Bz-[Phe(4-CN)]-Lys-[Phg]-NH2)
The inhibition of the first is lower: 0% for the first, 0.7% for the second.

Going from `N#Cc1cccc(C[C@H](NC(=O)c2ccccc2)C(=O)N[C@@H](CCCCN)C(=O)N[C@H](C(N)=O)c2ccccc2)c1` (Bz-[Phe(3-CN)]-Lys-[Phg]-NH2) to `NCCCC[C@H](NC(=O)[C@H](Cc1cccc(N)c1)NC(=O)c1ccccc1)C(=O)N[C@H](C(N)=O)c1ccccc1`, the inhibition rises from 0% to 4.7%.

First: N=C(N)NCCC[C@H](NC(=O)CCc1ccccc1)C(=O)N[C@@H](CCCCN)C(=O)N[C@H](C(N)=O)c1ccccc1 (Hydrocinnamoyl-Arg-Lys-[Phg]-NH2)
Second: NCCCC[C@H](NC(=O)[C@H](Cc1cccc(CN)c1)NC(=O)c1ccccc1)C(=O)N[C@H](C(N)=O)c1ccccc1
The inhibition of the first is lower: 2.3% for the first, 11.2% for the second.

system: dengue virus type 2; experiment: Inhibition of Dengue virus (serotype 2) NS2B-NS3 protease at 50 uM preincubated with protein for 15 mins followed by Abz-Nle-Lys-Arg-Arg-Ser-3-(NO2)Tyr substrate addition measured by continuous fluorometric analysis
How it was run: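 Continuous FRET assay in 50 mM Tris-HCl pH 9.0, 10% ethylene glycol, 0.0016% Brij 58. DENV2 protease (100 nM) was preincubated 15 min with inhibitor (50 μM final), then Abz-Nle-Lys-Arg-Arg-Ser-3-(NO2)Tyr (50 μM final; Km 105 μM) was added. Read at ex 320/em 405 nm as slope over 15 min, relative to an uninhibited control. Triplicate.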

Going from `NCCCC[C@H](NC(=O)[C@H](Cc1ccc(N)cc1)NC(=O)c1ccccc1)C(=O)N[C@H](C(N)=O)c1ccccc1` (Bz-[Phe(4-NH2)]-Lys-[Phg]-NH2) to `N#Cc1ccc(C[C@H](NC(=O)c2ccccc2)C(=O)N[C@@H](CCCCN)C(=O)N[C@H](C(N)=O)c2ccccc2)cc1` (Bz-[Phe(4-CN)]-Lys-[Phg]-NH2), the inhibition rises from 21.1% to 22%.

Compared with `N#Cc1cccc(C[C@H](NC(=O)c2ccccc2)C(=O)N[C@@H](CCCCN)C(=O)N[C@H](C(N)=O)c2ccccc2)c1` (Bz-[Phe(3-CN)]-Lys-[Phg]-NH2), `NCCCC[C@H](NC(=O)[C@H](Cc1cccc(N)c1)NC(=O)c1ccccc1)C(=O)N[C@H](C(N)=O)c1ccccc1` is lower in inhibition: 29.6% for the first, 28.9% for the second.

First: N=C(N)NCCC[C@H](NC(=O)CCc1ccccc1)C(=O)N[C@@H](CCCCN)C(=O)N[C@H](C(N)=O)c1ccccc1 (Hydrocinnamoyl-Arg-Lys-[Phg]-NH2)
Second: NCCCC[C@H](NC(=O)[C@H](Cc1cccc(CN)c1)NC(=O)c1ccccc1)C(=O)N[C@H](C(N)=O)c1ccccc1
The inhibition of the first is higher: 95.9% for the first, 82.4% for the second.

system: not listed separately; experiment: Inhibition of Dengue virus (serotype 2) NS2B-NS3 protease preincubated with protein for 15 mins followed by Abz-Nle-Lys-Arg-Arg-Ser-3-(NO2)Tyr substrate addition measured by continuous fluorometric analysis; design: species or system dengue virus type 2
How it was run: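 DENV2 protease (100 nM) in Tris-HCl pH 9.0/ethylene glycol/Brij 58 buffer, preincubated 15 min with inhibitor, then 50 μM FRET substrate added. Read at ex 320/em 405 nm over 15 min. Done for compounds with ≥70% inhibition, using series of 0–2.5, 0–6 or 0–30 μM, in triplicate, with nonlinear fitting. Ki came from substrate at 50–200 μM via Cheng–Prusoff.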

First: N=C(N)NCCC[C@H](NC(=O)CCc1ccccc1)C(=O)N[C@@H](CCCCN)C(=O)N[C@H](C(N)=O)c1ccccc1 (Hydrocinnamoyl-Arg-Lys-[Phg]-NH2)
Second: NCCCC[C@H](NC(=O)[C@H](Cc1cccc(CN)c1)NC(=O)c1ccccc1)C(=O)N[C@H](C(N)=O)c1ccccc1
The IC50 of the first is 4.4-fold lower: 2.7 µM for the first, 11.8 µM for the second. The first is the more potent here.

target: Prothrombin (Homo sapiens, UniProt P00734); experiment: Inhibition of human thrombin at 25 uM preincubated with protein for 15 mins followed by boc-Val-Pro-Arg-AMC substrate addition measured after 10 mins by continuous fluorometric analysis

Compared with `NCCCC[C@H](NC(=O)[C@H](Cc1ccc(N)cc1)NC(=O)c1ccccc1)C(=O)N[C@H](C(N)=O)c1ccccc1` (Bz-[Phe(4-NH2)]-Lys-[Phg]-NH2), `N#Cc1ccc(C[C@H](NC(=O)c2ccccc2)C(=O)N[C@@H](CCCCN)C(=O)N[C@H](C(N)=O)c2ccccc2)cc1` (Bz-[Phe(4-CN)]-Lys-[Phg]-NH2) is higher in inhibition: 2.3% for the first, 7.5% for the second.

Going from `N#Cc1cccc(C[C@H](NC(=O)c2ccccc2)C(=O)N[C@@H](CCCCN)C(=O)N[C@H](C(N)=O)c2ccccc2)c1` (Bz-[Phe(3-CN)]-Lys-[Phg]-NH2) to `NCCCC[C@H](NC(=O)[C@H](Cc1cccc(CN)c1)NC(=O)c1ccccc1)C(=O)N[C@H](C(N)=O)c1ccccc1`, the inhibition rises from 4% to 5.6%.

`N=C(N)NCCC[C@H](NC(=O)CCc1ccccc1)C(=O)N[C@@H](CCCCN)C(=O)N[C@H](C(N)=O)c1ccccc1` (Hydrocinnamoyl-Arg-Lys-[Phg]-NH2) showed an inhibition of 2.5%.

For `NCCCC[C@H](NC(=O)[C@H](Cc1cccc(N)c1)NC(=O)c1ccccc1)C(=O)N[C@H](C(N)=O)c1ccccc1`, the inhibition was “inactive”.

target: Genome polyprotein (West Nile virus) (UniProt P06935); experiment: Inhibition of West Nile virus NS2B-NS3 protease at 50 uM preincubated with protein for 15 mins followed by Abz-Gly-Leu-Lys-Arg-Gly-Gly-3-(NO2)-Tyr substrate addition measured by continuous fluorometric analysis
How it was run: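 WNV NS2B-NS3pro (150 nM) was preincubated 15 min with inhibitor (50 μM final) in 50 mM Tris-HCl pH 9.0, 10% ethylene glycol, 0.0016% Brij 58. Abz-Gly-Leu-Lys-Arg-Gly-Gly-3-(NO2)-Tyr (50 μM; Km 212 μM) started the reaction. Continuous read at ex 320/em 405 nm for 15 min against an uninhibited control. Triplicate.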

Chain of Genome polyprotein (West Nile virus) (P06935 whole entry): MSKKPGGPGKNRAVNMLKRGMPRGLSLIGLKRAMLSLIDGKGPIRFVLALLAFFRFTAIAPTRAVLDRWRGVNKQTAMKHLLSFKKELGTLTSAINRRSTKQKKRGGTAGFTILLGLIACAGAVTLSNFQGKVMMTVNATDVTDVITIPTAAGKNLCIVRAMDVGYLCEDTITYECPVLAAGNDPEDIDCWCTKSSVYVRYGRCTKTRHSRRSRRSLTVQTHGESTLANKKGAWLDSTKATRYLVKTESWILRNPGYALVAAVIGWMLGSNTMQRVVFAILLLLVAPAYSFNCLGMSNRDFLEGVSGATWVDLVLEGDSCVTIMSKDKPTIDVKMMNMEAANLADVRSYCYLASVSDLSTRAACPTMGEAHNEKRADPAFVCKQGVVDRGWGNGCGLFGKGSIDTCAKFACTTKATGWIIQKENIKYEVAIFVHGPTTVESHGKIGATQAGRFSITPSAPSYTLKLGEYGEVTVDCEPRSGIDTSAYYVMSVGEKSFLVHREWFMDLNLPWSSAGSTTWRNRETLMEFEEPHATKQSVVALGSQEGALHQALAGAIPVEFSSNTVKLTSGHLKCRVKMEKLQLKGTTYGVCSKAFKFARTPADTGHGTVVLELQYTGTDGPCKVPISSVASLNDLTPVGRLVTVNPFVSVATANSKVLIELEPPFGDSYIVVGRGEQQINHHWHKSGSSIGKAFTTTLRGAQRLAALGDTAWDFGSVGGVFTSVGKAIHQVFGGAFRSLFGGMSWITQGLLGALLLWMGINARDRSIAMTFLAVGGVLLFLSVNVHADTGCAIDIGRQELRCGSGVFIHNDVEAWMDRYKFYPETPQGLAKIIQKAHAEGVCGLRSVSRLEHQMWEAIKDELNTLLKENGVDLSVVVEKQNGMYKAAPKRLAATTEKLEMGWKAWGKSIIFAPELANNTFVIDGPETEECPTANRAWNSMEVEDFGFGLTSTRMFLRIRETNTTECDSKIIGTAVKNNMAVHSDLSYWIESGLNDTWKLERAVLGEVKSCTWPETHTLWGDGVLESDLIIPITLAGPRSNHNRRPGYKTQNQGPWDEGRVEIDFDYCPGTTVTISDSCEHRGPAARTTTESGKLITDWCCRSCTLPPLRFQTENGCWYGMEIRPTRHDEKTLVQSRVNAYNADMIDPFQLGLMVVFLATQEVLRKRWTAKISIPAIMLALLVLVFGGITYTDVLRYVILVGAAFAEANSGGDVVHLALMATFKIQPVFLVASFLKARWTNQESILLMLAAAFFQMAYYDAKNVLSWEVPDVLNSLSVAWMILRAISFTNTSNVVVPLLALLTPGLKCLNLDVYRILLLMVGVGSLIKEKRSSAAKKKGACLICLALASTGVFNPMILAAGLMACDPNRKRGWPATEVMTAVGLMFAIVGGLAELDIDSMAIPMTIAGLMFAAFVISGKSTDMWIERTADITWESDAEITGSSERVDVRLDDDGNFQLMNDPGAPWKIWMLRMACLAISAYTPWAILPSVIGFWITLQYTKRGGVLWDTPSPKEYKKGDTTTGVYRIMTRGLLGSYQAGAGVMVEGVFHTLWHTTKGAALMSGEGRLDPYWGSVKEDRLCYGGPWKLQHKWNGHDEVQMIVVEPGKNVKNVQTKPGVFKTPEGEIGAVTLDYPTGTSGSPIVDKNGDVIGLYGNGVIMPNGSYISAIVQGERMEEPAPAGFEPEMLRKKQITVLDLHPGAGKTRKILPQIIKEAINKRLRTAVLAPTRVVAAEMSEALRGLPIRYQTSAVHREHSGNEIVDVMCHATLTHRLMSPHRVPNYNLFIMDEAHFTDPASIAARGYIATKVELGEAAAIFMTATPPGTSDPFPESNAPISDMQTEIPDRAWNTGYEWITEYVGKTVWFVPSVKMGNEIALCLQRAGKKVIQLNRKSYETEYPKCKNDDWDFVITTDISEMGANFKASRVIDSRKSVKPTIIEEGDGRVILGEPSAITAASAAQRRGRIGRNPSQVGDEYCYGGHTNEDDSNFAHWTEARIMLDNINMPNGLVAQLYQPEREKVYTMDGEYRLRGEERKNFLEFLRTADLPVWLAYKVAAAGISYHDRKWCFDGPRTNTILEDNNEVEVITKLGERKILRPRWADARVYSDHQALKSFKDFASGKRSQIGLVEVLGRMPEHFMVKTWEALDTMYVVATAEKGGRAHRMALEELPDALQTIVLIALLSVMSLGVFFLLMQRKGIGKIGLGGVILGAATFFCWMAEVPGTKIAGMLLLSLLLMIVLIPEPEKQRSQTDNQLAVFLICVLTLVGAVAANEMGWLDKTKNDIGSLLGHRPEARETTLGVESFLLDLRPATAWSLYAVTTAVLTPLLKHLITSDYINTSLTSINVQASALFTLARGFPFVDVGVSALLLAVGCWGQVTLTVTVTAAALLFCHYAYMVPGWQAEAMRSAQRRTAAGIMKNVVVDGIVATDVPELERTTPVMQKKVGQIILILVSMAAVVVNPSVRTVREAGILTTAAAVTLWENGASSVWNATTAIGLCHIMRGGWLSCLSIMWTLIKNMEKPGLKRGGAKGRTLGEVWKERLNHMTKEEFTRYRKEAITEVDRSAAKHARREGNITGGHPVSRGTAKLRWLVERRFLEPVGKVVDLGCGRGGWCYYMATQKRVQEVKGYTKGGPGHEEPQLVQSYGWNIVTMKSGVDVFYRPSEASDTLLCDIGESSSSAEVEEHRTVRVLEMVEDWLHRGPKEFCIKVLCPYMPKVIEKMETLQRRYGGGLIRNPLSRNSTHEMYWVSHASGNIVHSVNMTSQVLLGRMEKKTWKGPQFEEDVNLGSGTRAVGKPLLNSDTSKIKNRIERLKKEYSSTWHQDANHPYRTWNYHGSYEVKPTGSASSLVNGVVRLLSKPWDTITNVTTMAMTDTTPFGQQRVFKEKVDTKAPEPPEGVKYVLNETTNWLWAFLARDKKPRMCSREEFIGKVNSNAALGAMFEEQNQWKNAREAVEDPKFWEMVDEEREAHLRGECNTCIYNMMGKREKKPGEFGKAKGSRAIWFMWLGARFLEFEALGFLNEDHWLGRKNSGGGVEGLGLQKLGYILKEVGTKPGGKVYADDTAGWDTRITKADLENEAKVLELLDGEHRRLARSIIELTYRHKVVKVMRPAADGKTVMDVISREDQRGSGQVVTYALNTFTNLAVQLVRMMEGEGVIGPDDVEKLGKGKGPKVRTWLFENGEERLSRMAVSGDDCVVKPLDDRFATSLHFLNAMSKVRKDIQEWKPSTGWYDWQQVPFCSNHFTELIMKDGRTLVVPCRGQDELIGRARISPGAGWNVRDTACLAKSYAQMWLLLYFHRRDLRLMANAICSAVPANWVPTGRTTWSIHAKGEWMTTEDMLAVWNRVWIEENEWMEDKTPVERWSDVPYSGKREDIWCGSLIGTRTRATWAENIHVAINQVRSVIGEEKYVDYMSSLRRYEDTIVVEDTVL

First: NCCCC[C@H](NC(=O)[C@H](Cc1ccc(N)cc1)NC(=O)c1ccccc1)C(=O)N[C@H](C(N)=O)c1ccccc1 (Bz-[Phe(4-NH2)]-Lys-[Phg]-NH2)
Second: N#Cc1ccc(C[C@H](NC(=O)c2ccccc2)C(=O)N[C@@H](CCCCN)C(=O)N[C@H](C(N)=O)c2ccccc2)cc1 (Bz-[Phe(4-CN)]-Lys-[Phg]-NH2)
The inhibition of the first is higher: 23.8% for the first, 4.7% for the second.

Going from `N#Cc1cccc(C[C@H](NC(=O)c2ccccc2)C(=O)N[C@@H](CCCCN)C(=O)N[C@H](C(N)=O)c2ccccc2)c1` (Bz-[Phe(3-CN)]-Lys-[Phg]-NH2) to `NCCCC[C@H](NC(=O)[C@H](Cc1cccc(N)c1)NC(=O)c1ccccc1)C(=O)N[C@H](C(N)=O)c1ccccc1`, the inhibition rises from 15.6% to 23.7%.

First: N=C(N)NCCC[C@H](NC(=O)CCc1ccccc1)C(=O)N[C@@H](CCCCN)C(=O)N[C@H](C(N)=O)c1ccccc1 (Hydrocinnamoyl-Arg-Lys-[Phg]-NH2)
Second: NCCCC[C@H](NC(=O)[C@H](Cc1cccc(CN)c1)NC(=O)c1ccccc1)C(=O)N[C@H](C(N)=O)c1ccccc1
The inhibition of the first is lower: 45.3% for the first, 68.6% for the second.
